Data set [1] has as its system HEK 293A cells. Kind of data set: Ensemble whole cell patch clamp. The class given is cell-based. The settings on record: for change in membrane conductivity compared to ECS controls: 0.004 and 0.04 mM SDS, 0.0001 and 0.001 mM CTAB; for concentration at which increased membrane permeability is induced: current change 900 s after exposure, superfusion. A general note: The patch-clamp technique gives a direct electrical read-out from membranes.

Data set [2] relates to HEK 293A cells. The class given is cell-based. The settings on record: for Dw ± standard error (detergent in water, intercept): quiescent, onset of increased permeability; for partition constant K [lower bound, upper bound]: range from error in Rb and intercept. In short, it runs like this:
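HEK 293A cells (passages 12–17) detached with detachin, rested in serum-free medium, then 1.5, 5, 10 or 15 million cells in ECS incubated 15 min with graded detergent. Cells were pelleted at 1000 rpm, resuspended in ECS and patched on an IonFlux 16 ensemble whole-cell system with K-aspartate intracellular solution. Time-averaged current over the first 4 min served as the permeability read-out. Detergent giving a 1 nA rise ×15 estimated the onset. Onset concentration vs lipid concentration was fitted linearly: slope Rb, intercept Dw.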

The test system of data set [3] is HEK 293A cells. Format: cell-based. The settings on record: for reversal of increased conductivity at end of experiment (600 s): 0.2 mM SDS 30 s exposure, 0.1 mM CTAB 10 s, 0.137 mM ORB 10 s; for reversibility of increased permeability induced within 10 s of exposure: 0.2 mM SDS, 0.1 mM CTAB, 0.137 mM ORB, 15 min after exposure. In short, it runs like this: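 IonFlux 16 whole-cell patch clamp of HEK 293A cells in ECS at sub-solubilising test concentrations, applied for 10, 30 or 300 s. Exposure was followed by ECS perfusion for 900 s. Membrane current was tracked for reversal. Controls were ECS alone or ECS + 5% DMSO, the vehicle for the rhodamine lipid probe.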

Data set [4] has as its system HEK 293A cells. Kind of data set: Fluorescence microscopy of patched cells. The settings on record: ORB at all three concentrations, 10 min. The class given is cell-based.
The test system of the next data set is HEK293A cells. The data set is described as follows: XTT assay. Format: cell-based. The settings on record: 20 min. The method, boiled down: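 HEK293A cells were seeded at 100000 cells/well and incubated overnight at 37 °C, 5% CO2. Cells were exposed 20 min to test compound in ECS, or to ECS alone, then the supernatant was replaced with PBS. XTT reagent (solution A:B, 50:1) was added and incubated 2 h at 37 °C. A490 minus A690 was read, and % viability was expressed relative to ECS-treated cells.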
Background: Tetrazolium dyes change colour on reduction, which living cells bring about.

Data set [5] can be described thus: Critical micelle concentration by DPH fluorimetric method. Format: physicochemical. The method, boiled down: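 Fluorimetric CMC determination: 10 μL of 1 mM diphenylhexatriene (DPH) in tetrahydrofuran added to test detergent serially diluted in ECS (pH 7.45, HEPES-buffered saline with glucose). Excitation 358 nm, emission scanned 400–500 nm. CMC taken at the sharp rise in fluorescence as DPH enters micelles.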

The conditions of data set [6]: POPC vesicles; cited from earlier work.
Data set [7] deals with HEK 293A cells. The data set is described as follows: Quiescent partitioning experiment with trypan blue assay. The class given is cell-based. The settings on record: range from error estimate. The method, boiled down: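 Cationic detergent only. HEK 293A cells in ECS were pretreated 15 min with graded detergent concentrations as in the patch-clamp partitioning protocol. Trypan blue exclusion, not patch clamp, served as the membrane-permeability marker. Onset concentration was plotted against cellular lipid concentration and fitted linearly (slope Rb, intercept Dw). K was derived from R and Dw and reported as a range.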

For data set [8] the following is noted: POPC/POPG vesicles; cited from earlier work.
The conditions of data set [9]: depending on size, composition of vesicles and temperature; cited from earlier work.
Where [10] appears, read: 0.2 and 2 mM SDS, 0.1, 1 and 10 mM CTAB, 0.035, 0.14 and […] ORB.
Where [11] appears, read: 2 mM SDS, 1 and 10 mM CTAB, 1.37 mM ORB.
Setting [12] is: 0.004–0.2 mM SDS, 0.001–0.1 mM CTAB, 0.0137–0.137 mM ORB.
Setting [13] is: 0.004–0.04 mM SDS, 0.0001–0.001 mM CTAB.

The structures appear in SMILES notation. Values joined by “and” are separate entries in the source; they are usually repeats but may differ in a detail not shown here. Equal entries are not always repeated. Where two headings read alike, the source gives them in different places.

`CCCCCCCCCCCCCCCCCCOC(=O)c1ccccc1-c1c2ccc(=[N+](CC)CC)cc-2oc2cc(N(CC)CC)ccc12.[Cl-]` [ORB, octadecyl rhodamine B]: the “change in membrane current compared to controls” value with HEK 293A cells [1] (0.014 (0.0137) mM ORB) is “significantly different from the ECS control but not 0.007 mM ORB”. Further, the “change in membrane current compared to ECS controls” value with HEK 293A cells [1] (setting [10]) is reported as “increased the membrane current significantly”. In the data set with HEK 293A cells [2], the “Dw ± standard error (detergent in water, intercept)” value (“Dw ± standard error” for short) is listed as 7.3 ± 3.1 and the “partition constant K [lower bound, upper bound]” value is 24000–99000 M^–1. For the same compound, in the data set on HEK 293A cells [3], the “reversal of increased conductivity at end of experiment (600 s)” value (“reversal of increased conductivity” below) was “not reversed” and the “reversibility of increased permeability induced within 10 s of exposure” value is reported as “not reversible for over 15 min”. Also, the “state of cells after ORB exposure (ORB fluorescence)” value with HEK 293A cells [4] was “fluorescent and intact”. Also, the “metabolic activity of exposed cells (XTT)” value (“metabolic activity” below) with HEK293A cells (setting [11]) is recorded as “reduced metabolic activity”. In addition, the “metabolic activity” value with HEK293A cells (setting [12]) is recorded as “do not show a loss in metabolic activity”.

On to `CCCCCCCCCCCCCCCC[N+](C)(C)C` [CTAB, cetyltrimethylammonium bromide], for which, in the data set on HEK 293A cells [1] (0.01 mM CTAB), the “current eventually reached as fraction of open channel current” value is recorded as 1/3. Besides, the “change in membrane current compared to ECS controls” value in the data set on HEK 293A cells [1] (0.01 mM CTAB (below CMC)) is “slow increase in current”; in the data set with HEK 293A cells [1] (setting [10]), “rapid increase in membrane current”. Further, the “time of onset of current increase after compound release” value (“time of onset of current increase” below) in the data set with HEK 293A cells [1] (0.2 mM SDS, 0.1 mM CTAB) is 2 to 3 s and 1 to 3 s; in the data set with HEK 293A cells [1] (2 mM SDS, 1 mM CTAB), 1 s; with HEK 293A cells [1] (10 mM CTAB) it was 1 s. The “group of current traces” value in the data set on HEK 293A cells [1] (0.2 mM SDS, 0.1–10 mM CTAB) is reported as 2; in the data set on HEK 293A cells [1] (setting [13]) it was 1. Moreover, in the data set on HEK 293A cells [1], the “change in membrane conductivity compared to ECS controls” value is “did not cause a change in conductance”. For the same compound, the “concentration at which increased membrane permeability is induced” value in the data set with HEK 293A cells [1] came out at 10 µM. Further, the “critical micelle concentration (CMC) in ECS” value in [5] was 0.03 to 0.06 mM and ~0.06 mM. The compound also showed a CMC in water in [5] of 1 to 2 mM. Also, in data set [6], the “partition constant K” value is 350000 M^–1. In addition, the “Dw ± standard error” value in the data set on HEK 293A cells [2] was determined as 4.2 ± 2.8. Moreover, in the data set with HEK 293A cells [2], the “partition constant K [lower bound, upper bound]” value is reported as 29000–476000 M^–1. The “reversal of increased conductivity” value in the data set with HEK 293A cells [3] is recorded as “not reversed”. The “reversibility of increased permeability induced within 10 s of exposure” value with HEK 293A cells [3] is listed as “not reversible for over 15 min”. Moreover, the “metabolic activity” value with HEK293A cells (setting [11]) is reported as “reduced metabolic activity”; in the data set with HEK293A cells (setting [12]), “do not show a loss in metabolic activity”. Further, in the data set with HEK 293A cells [7], the “partition constant K range (trypan blue assay)” value was 37000 to 67000 M^–1.

Consider `CCCCCCCCCCCCOS(=O)(=O)[O-].[Na+]` [SDS, sodium dodecyl sulfate], for which the “partition constant K” value in [8] is 37000 M^–1. Also, in the data set with HEK 293A cells [1] (0.2 mM SDS), the “duration of initial change in current” value was 3 to 4 s and the “duration of subsequent slow current increase” value was 67 ± 25 s. Moreover, in the data set on HEK 293A cells [1] (0.2 mM SDS, total current of 20 cells), the “current reached at the end of 15 min” value was around 50 nA. In the data set on HEK 293A cells [1] (0.2 mM SDS, 0.1 mM CTAB), the “time of onset of current increase” value is 2 to 3 s. Further, the “group of current traces” value with HEK 293A cells [1] (0.2 mM SDS, 0.1–10 mM CTAB) is listed as 2. Moreover, in the data set with HEK 293A cells [1] (2 mM SDS), the final current level entry is “eventually reached open channel current levels” and the “group of current traces” value is recorded as 3. Further, the “time of onset of current increase” value with HEK 293A cells [1] (2 mM SDS, 1 mM CTAB) came out at 1 s. Besides, in the data set with HEK 293A cells [1] (2 mM SDS, except one trace that took 871 s), the “time to reach open channel current” value worked out at 120 ± 61 s. Moreover, in the data set with HEK 293A cells [1], the “change in membrane conductivity compared to ECS controls” value is “does not result in an increase in conductivity” and the “concentration at which increased membrane permeability is induced” value came to 200 µM. Besides, the “group of current traces” value in the data set with HEK 293A cells [1] (setting [13]) stood at 1. In the data set with HEK 293A cells [1] (0.2 and 2 mM SDS), the “time within which large and sudden increase in conductivity occurs” value was 1 to 3 s. The “change in membrane current compared to ECS controls” value in the data set with HEK 293A cells [1] (setting [10]) was “initial sharp increase in current”. Also, in data set [5], the “critical micelle concentration (CMC) in ECS” value was 0.8 to 1 mM and ~0.8 mM; the CMC in water lay within 6 to 8 mM. For the same compound, the “partition constant K” value in data set [6] is 33000 M^–1. Also, in data set [9], the “partition constant K” value is listed as 12500 to 70000 M^–1. Further, in the data set on HEK 293A cells [2], the “Dw ± standard error” value is 29 ± 10 and the “partition constant K [lower bound, upper bound]” value was 16300–39200 M^–1. For the same compound, in the data set with HEK 293A cells [3], the “reversal of increased conductivity” value was “not reversed” and the “reversibility of increased permeability induced within 10 s of exposure” value is “not reversible for over 15 min”. Further, the “metabolic activity” value with HEK293A cells (setting [11]) is reported as “reduced metabolic activity”. The “metabolic activity” value in the data set with HEK293A cells (setting [12]) was “do not show a loss in metabolic activity”.

The values are drawn from article PMC3983356 (The Journal of Physical Chemistry. B, 2014).
